Measurements as given in article PMC4547606 (Bioorganic & medicinal chemistry, 2015).
Values joined by “and” are separate entries in the source; they are usually repeats but may differ in a detail not shown here. Identical values can stand only once.

Columns and labels:
[1] = target: human CB2 receptor (Homo sapiens, UniProt P34972); assay: CB2 calcium mobilization assay, antagonist screen at 10 μM; format: cell-based; details: read-out: CB2 % Inhibition of CP55,940, compound at 10 μM; percent inhibition of CP55,940 EC80 (100 nM); mean ± SEM, at least two independent experiments in duplicate
Chain of human CB2 receptor (P34972 whole entry): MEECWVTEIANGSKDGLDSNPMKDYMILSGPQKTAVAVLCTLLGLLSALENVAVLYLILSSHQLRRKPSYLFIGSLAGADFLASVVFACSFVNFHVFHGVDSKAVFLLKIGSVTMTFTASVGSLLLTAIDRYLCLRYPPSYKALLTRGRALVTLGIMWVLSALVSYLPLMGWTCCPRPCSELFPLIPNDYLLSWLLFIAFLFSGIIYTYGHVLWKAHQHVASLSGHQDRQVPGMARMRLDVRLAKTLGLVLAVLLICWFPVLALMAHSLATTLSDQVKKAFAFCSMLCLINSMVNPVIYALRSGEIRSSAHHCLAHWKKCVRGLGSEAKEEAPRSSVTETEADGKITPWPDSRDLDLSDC

[2] = target: T1, human CB1 receptor (Homo sapiens, UniProt P21554); assay: CB1 calcium mobilization assay, modulation experiments; format: cell-based; details: Figure 2
T1 sequence (P21554 whole entry): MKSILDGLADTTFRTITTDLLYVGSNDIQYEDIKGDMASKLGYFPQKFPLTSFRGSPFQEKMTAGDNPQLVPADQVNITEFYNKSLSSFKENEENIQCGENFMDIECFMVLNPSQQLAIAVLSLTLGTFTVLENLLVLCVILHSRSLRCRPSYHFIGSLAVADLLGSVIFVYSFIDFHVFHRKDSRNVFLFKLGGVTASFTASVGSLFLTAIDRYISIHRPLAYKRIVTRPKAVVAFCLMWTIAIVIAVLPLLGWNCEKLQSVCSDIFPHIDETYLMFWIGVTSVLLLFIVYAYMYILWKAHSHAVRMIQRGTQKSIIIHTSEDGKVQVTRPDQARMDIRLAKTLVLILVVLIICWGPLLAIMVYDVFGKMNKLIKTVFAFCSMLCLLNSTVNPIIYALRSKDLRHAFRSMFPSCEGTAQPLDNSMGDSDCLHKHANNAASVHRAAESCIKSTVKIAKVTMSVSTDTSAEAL
Outline: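 CHO-RD-HGA16 cells stably expressing human CB1, plated the day before and kept overnight at 37°C, 5% CO2. Loaded with Calcium 5 dye for 45 min at 37°C in HBSS, 20 mM HEPES, 2.5 mM probenecid, pH 7.4. Pre-treated 15 min at 37°C with one test compound concentration, then serial CP55,940 dilutions added at 10 s. Fluorescence read every 1 s for 90 s.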

[3] = test system: mice; details: cited from earlier work
[4] = test system: rats; details: cited from earlier work
[5] = test system: rats; details: cited from earlier work; remark: listed apart in the source
[6] = test system: over forty GPCRs; details: including GPCRs commonly involved in drug addictions; cited from earlier work
[7] = target: T1, human CB1 receptor; assay: CB1 calcium mobilization assay, antagonist; format: cell-based; details: ratio of CB1 IC50 values
Outline: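 CHO-RD-HGA16 cells stably expressing human CB1 were plated overnight (37°C, 5% CO2), then Calcium 5 dye-loaded for 45 min at 37°C in HBSS/20 mM HEPES/2.5 mM probenecid, pH 7.4. Test compound dilutions were pre-incubated 15 min at 37°C. CP55,940 at EC80 was added at 10 s, and fluorescence was read every 1 s for 90 s. IC50 came from three-parameter logistic fits; at least three independent experiments in duplicate.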

inhibition at 10 µM [1] | SMILES | also measured
-16.4 ± 1.8% | CCc1c(C(=O)NCCc2ccc(N3CCCCC3)cc2)[nH]c2ccc(Cl)cc12 [Compound 1, Org27569] | Effect on Emax of agonist CP55,940 [2]: dose-dependently decreased the Emax; Anorectic effect, mechanism [3]: anorectic effect through non-CB1 specific mechanisms; Effect on CB1 agonist-induced effects (antinociception, catalepsy, hypothermia) [3]: did not enhance or block; Effect in catalepsy and antinociception [4]: negative results; Effect on hypothermic effects of CB1 receptor agonists CP55940 and anandamide [4]: attenuated the hypothermic effects; Cue- and drug-induced reinstatement of cocaine- and methamphetamine-seeking behavior [5]: dose-related attenuation; Pharmacological selectivity against over forty GPCRs [6]: high pharmacological selectivity
-20.4 ± 2.4% | CCc1c(C(=O)NCCc2ccc(N(C)C)cc2)[nH]c2ccc(F)cc12 [Compound 3, Org27759, reference compound] | Effect on Emax of agonist CP55,940 [2]: dose-dependently decreased the Emax
-12.7 ± 2.8% | CCc1c(C(=O)NCCc2ccc(N(C)C)cc2)[nH]c2ccc(Cl)cc12 [Compound 16, 5-Chloro-N-{2-[4-(dimethylamino)phenyl]ethyl}-3-ethyl-1H-indole-2-carboxamide] | –
– | CCc1c(C(=O)NCCc2ccc(N(CC)CC)cc2)[nH]c2ccc(Cl)cc12 [Compound 17, 5-Chloro-N-{2-[4-(diethylamino)phenyl]ethyl}-3-ethyl-1H-indole-2-carboxamide] | fold more potent than compound 1 (CB1 IC50) [7]: 2 fold
-37.4 ± 6.8% | CCCN(CCC)c1ccc(CCNC(=O)c2[nH]c3ccc(Cl)cc3c2CC)cc1 [Compound 18, 5-Chloro-N-{2-[4-(dipropylamino)phenyl]ethyl}-3-ethyl-1H-indole-2-carboxamide] | –
-35 ± 4.6% | CCCCCCNc1ccc(CCNC(=O)c2[nH]c3ccc(Cl)cc3c2CC)cc1 [Compound 19, 5-Chloro-N-{2-[4-(hexylamino)phenyl]ethyl}-3-ethyl-1H-indole-2-carboxamide] | –
-11.2 ± 19.6% | CCc1c(C(=O)NCCc2ccc(OC)cc2)[nH]c2ccc(Cl)cc12 [Compound 26, 5-Chloro-N-[2-(4-methoxyphenyl)ethyl]-3-ethyl-1H-indole-2-carboxamide] | –
-18 ± 35.4% | CCc1c(C(=O)NCCc2ccc(C(C)(C)C)cc2)[nH]c2ccc(Cl)cc12 [Compound 27, 5-Chloro-N-[2-(4-tert-butylphenyl)ethyl]-3-ethyl-1H-indole-2-carboxamide] | –
-19.2 ± 11.5% | CCc1c(C(=O)Nc2cccc(-c3cccc(N(C)C)n3)c2)[nH]c2ccc(Cl)cc12 [Compound 35, 5-Chloro-N-{3-[6-(dimethylamino)pyridin-2-yl]phenyl}-3-ethyl-1H-indole-2-carboxamide] | –
-28 ± 25.9% | CCc1c(C(=O)N2CCN(c3ccccc3)CC2)[nH]c2ccc(Cl)cc12 [Compound 36, 5-Chloro-3-ethyl-2-(4-phenylpiperazine-1-carbonyl)-1H-indole] | –
-31.1 ± 18.8% | CCc1c(C(=O)N2CCN(c3ccc(Cl)cc3)CC2)[nH]c2ccc(Cl)cc12 [Compound 37, 5-Chloro-2-[4-(4-chlorophenyl)piperazine-1-carbonyl]-3-ethyl-1H-indole] | –
-25.7 ± 10.7% | CCc1c(C(=O)NCCc2ccc(N(CC)CC)cc2)[nH]c2ccc(F)cc12 [Compound 42, 5-Fluoro-N-{2-[4-(diethylamino)phenyl]ethyl}-3-ethyl-1H-indole-2-carboxamide] | –
-21.8 ± 6.5% | CCN(CC)c1ccc(CCNC(=O)c2[nH]c3ccc(F)cc3c2C)cc1 [Compound 43, 5-Fluoro-N-{2-[4-(diethylamino)phenyl]ethyl}-3-methyl-1H-indole-2-carboxamide] | –
-23.8 ± 5.2% | CCN(CC)c1ccc(CCNC(=O)c2cc3cc(F)ccc3[nH]2)cc1 [Compound 44, 5-Fluoro-N-{2-[4-(diethylamino)phenyl]ethyl}-1H-indole-2-carboxamide] | –
– | CCN(CC)c1ccc(CCNC(=O)c2cc3cc(Cl)ccc3[nH]2)cc1 [Compound 45, 5-Chloro-N-{2-[4-(diethylamino)phenyl]ethyl}-1H-indole-2-carboxamide] | fold more potent than compound 1 (CB1 IC50) [7]: ~10 fold; fold more potent than compound 3 (CB1 IC50) [7]: ~ 2.5 fold and 2.5 fold; fold more potent than compound 17 (CB1 IC50) [7]: 6 fold; Effect on Emax of agonist CP55,940 [2]: dose-dependently decreased the Emax
-33.1 ± 16.3% | CCc1c(C(=O)NCCc2ccc(N3CCCCC3)cc2)[nH]c2ccc(F)cc12 [Compound 46, 5-Fluoro-3-ethyl-N-{2-[4-(piperidin-1-yl)phenyl]ethyl}-1H-indole-2-carboxamide] | –
